Compounds with a hit are over-represented: about 1.2% of the library has one in this group of screens.
CTSL1 counter = Fasciola hepatica cathepsin L1 inhibitors, primary screen, counter-screen for PFM18AAP inhibitor project, biochemical, QFRET, fluorogenic peptide substrate; recombinant F. hepatica cathepsin L1, Z-Leu-Arg-MCA fluorescence; inhibition, % at 5.96 µM; 300,000 compounds, 0.49% hits; AID 1906, 2009;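 active means inhibition above the mean of all tested compounds plus 3 SD, set per screening campaign, cut at about 17% in these data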
ARFGAP1 inh = inhibitors of rat ARFGAP1 GAP activity, primary screen, biochemical, fluorescence polarization, GDP tracer; ADP-ribosylation factor GTPase-activating protein 1 (Rattus norvegicus), Q62848; Arfgap1-stimulated ARF1 GTP hydrolysis, GDP FP detection; inhibition, % at 16.5 µM; 360,000 compounds, 0.26% hits; AID 651572, 2012;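 active means inhibition above a per-plate limit, mean inhibition of low control wells plus 3 SD, cut at about 25% in these data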
Target sequence (Q62848 1-136 limits assumed): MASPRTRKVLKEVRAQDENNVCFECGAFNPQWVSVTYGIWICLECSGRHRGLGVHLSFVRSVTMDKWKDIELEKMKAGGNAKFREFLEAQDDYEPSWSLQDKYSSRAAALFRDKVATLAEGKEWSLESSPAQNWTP
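system = rat Arfgap1 catalytic domain, aa 1-136 | technique = FP, GDP Alexa 633 tracer displaced from anti-GDP antibody, 620/688 nm | compound = one concentration, 16.5 µM, DMSO 1.26% | medium = HEPES-based buffer, pH 7.5 | timing = compound-enzyme preincubation 20 min, reaction 120 min, detection 60 min, 25 °C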
HCV core dimer = inhibitors of HCV core protein dimerization, primary screen, biochemical, TR-FRET, high-throughput; TR-FRET GST/Flag-core106 dimerization, 1536-well; inhibition, % at 5 µM; 300,000 compounds, 0.33% hits;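 active means inhibition above the mean of all tested compounds plus 3 SD, set per screening campaign, cut at about 45% in these data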
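Assay system: Tagged HCV core106 pair (GST and Flag) | Buffer or medium: KF-containing HEPES buffer, pH 7.45, DTT, CHAPS, BSA | Also added: Eu donor and XL665 acceptor anti-tag antibodies | Dosing: One concentration, 5 µM, in 0.5% DMSO | Timing: 4 h at 22.5 °C | Technique: TR-FRET 671 and 617 nm emission | Repeats: Singlicate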
ASAP1 inh = inhibitors of human ASAP1 ArfGAP activity, primary screen, biochemical, fluorescence polarization; inhibition, % at 16.5 µM; 360,000 compounds, 0.19% hits; ASAP1-stimulated ARF1 GTP hydrolysis, GDP FP detection; AID 624377, 2012; Arf-GAP with SH3 domain, ANK repeat and PH domain-containing protein 1 (Homo sapiens), …; in the data active means inhibition above about 25%
Target sequence (Q9ULH1 325-724 limits assumed): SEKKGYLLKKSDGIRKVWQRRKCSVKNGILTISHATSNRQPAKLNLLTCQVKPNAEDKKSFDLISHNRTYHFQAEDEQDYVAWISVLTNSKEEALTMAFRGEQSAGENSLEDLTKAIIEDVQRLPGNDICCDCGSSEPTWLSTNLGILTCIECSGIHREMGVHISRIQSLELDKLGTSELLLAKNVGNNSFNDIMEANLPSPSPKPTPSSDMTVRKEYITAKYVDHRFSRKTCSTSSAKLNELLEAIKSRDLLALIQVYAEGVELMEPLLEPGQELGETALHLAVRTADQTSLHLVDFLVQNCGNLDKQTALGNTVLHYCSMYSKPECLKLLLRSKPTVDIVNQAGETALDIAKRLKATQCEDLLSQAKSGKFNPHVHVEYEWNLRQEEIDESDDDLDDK
NPR1 activator = GC-A stimulated cGMP production enhancers – HEK293 GC-A cells, cGMP TR-FRET, EC30 ANP, primary screen; Atrial natriuretic peptide receptor 1 (Homo sapiens), P16066; 0% at EC30 ANP, 100% saturating ANP; activation, % at 10 µM; 370,000 compounds, 0.14% hits; AID 1671463, 2021; in the data active means activation above about 40%
NPR2 activator = human GC-B receptor activators, primary screen, HEK293 GC-B cells, cGMP TR-FRET, EC30 CNP; Atrial natriuretic peptide receptor 2 (Homo sapiens), P20594; 0% at EC30 CNP, 100% saturating CNP; activation, % at 10 µM; 370,000 compounds, 0.11% hits;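 active means activation at 10 µM reaching about 35% in either raw or pattern-adjusted values, limit read from the data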
A number is an active result.

NS(=O)(=O)c1cccc(NC(=O)COC(=O)C2CCN(S(=O)(=O)c3cccs3)CC2)c1 was read as CTSL1 counter inactive, ARFGAP1 inh inactive, HCV core dimer inactive, ASAP1 inh inactive, NPR1 activator inactive and NPR2 activator inactive.
Screening O=C1Nc2ccccc2N=C(c2ccc3c(c2)OCO3)C1N(CCc1ccccc1)C(=O)CSc1ncccn1 (stereo not given) returned ARFGAP1 inh inactive, ASAP1 inh inactive, NPR1 activator inactive and NPR2 activator inactive.
CCc1nnc(NCC(=O)N2CCc3ccccc32)s1 was read as CTSL1 counter inactive, ARFGAP1 inh inactive, HCV core dimer 88, ASAP1 inh inactive, NPR1 activator inactive and NPR2 activator inactive.
Screening CCN(CC)C(=O)COc1cc(C)cc2oc(=O)cc(-c3ccccc3)c12 returned CTSL1 counter inactive, ARFGAP1 inh inactive, HCV core dimer inactive, ASAP1 inh inactive, NPR1 activator inactive and NPR2 activator inactive.
Screening COc1c(Cl)ccc(Cl)c1C(=O)OCC(=O)O returned CTSL1 counter inactive, ARFGAP1 inh inactive, HCV core dimer inactive, ASAP1 inh inactive, NPR1 activator inactive and NPR2 activator inactive.
Screening Oc1ccc(N=Cc2ccc(OCc3ccccc3)cc2)cc1 returned CTSL1 counter 45, ARFGAP1 inh inactive, HCV core dimer inactive, ASAP1 inh inactive, NPR1 activator inactive and NPR2 activator inactive.
COc1ccc(NC(=O)CSc2nc(N)c(C(=O)Nc3ccc(N(C)C)cc3)s2)cc1 was read as CTSL1 counter inactive and HCV core dimer inactive.
`COc1ccc(C(=O)/C=C/Sc2nc3ccccc3o2)cc1` gave CTSL1 counter inactive, ARFGAP1 inh inactive, HCV core dimer inactive, ASAP1 inh inactive, NPR1 activator inactive and NPR2 activator inactive.
`O=C(CCl)Nc1nc(-c2ccco2)c(-c2ccco2)s1` gave CTSL1 counter 21, ARFGAP1 inh inactive, HCV core dimer inactive, ASAP1 inh inactive, NPR1 activator inactive and NPR2 activator inactive.
For CCC1CCC(C(=O)NC(C(=O)NCCN2CCOCC2)C(C)C)CC1 (stereo not given) the results were CTSL1 counter 30, ARFGAP1 inh inactive, HCV core dimer inactive, ASAP1 inh inactive, NPR1 activator inactive and NPR2 activator inactive.
Cc1cccc(-n2c(-c3ccncc3)n[nH]c2=S)c1C was read as CTSL1 counter inactive, ARFGAP1 inh inactive, HCV core dimer 49, ASAP1 inh inactive, NPR1 activator inactive and NPR2 activator inactive.
For COc1cccc(NC(=O)c2cc(-c3ccc(C)o3)nc3ccccc23)c1 the results were CTSL1 counter inactive, ARFGAP1 inh inactive, HCV core dimer 48, ASAP1 inh inactive, NPR1 activator inactive and NPR2 activator inactive.
Cc1ccc(-c2csc(NC(=O)c3ccc(C)o3)n2)cc1 was read as CTSL1 counter inactive, ARFGAP1 inh inactive, HCV core dimer inactive, ASAP1 inh inactive, NPR1 activator inactive and NPR2 activator inactive.
For CCOC(=O)C1=C(c2ccccc2)N=c2s/c(=C\c3ccco3)c(=O)n2C1c1cccs1 (stereo not given) the results were CTSL1 counter inactive, ARFGAP1 inh inactive, HCV core dimer 68.9, ASAP1 inh inactive, NPR1 activator inactive and NPR2 activator inactive.
Screening O=C(c1ccccn1)N(Cc1ccco1)C1(C(=O)NC2CCCC2)CCCCC1 returned CTSL1 counter inactive, ARFGAP1 inh inactive, HCV core dimer inactive, ASAP1 inh inactive, NPR1 activator inactive and NPR2 activator inactive.
`O=C(N/N=C/c1ccc(Br)s1)c1ccco1` gave CTSL1 counter inactive, ARFGAP1 inh inactive, HCV core dimer inactive, ASAP1 inh inactive, NPR1 activator inactive and NPR2 activator inactive.
COc1cccc(NC=C2C(=O)OC3(CCCCC3)OC2=O)c1 was read as CTSL1 counter 18.6, ARFGAP1 inh inactive, HCV core dimer inactive, ASAP1 inh inactive, NPR1 activator inactive and NPR2 activator inactive.
For Cc1ccc(CNC(=O)CS(=O)Cc2nc(-c3ccccc3C)oc2C)cc1 (stereo not given) the results were CTSL1 counter inactive, ARFGAP1 inh inactive, HCV core dimer inactive, ASAP1 inh inactive, NPR1 activator inactive and NPR2 activator 111.
Screening Cc1ccc(C(=O)Nc2cccc(C(=O)N3CCN(C)CC3)c2)cc1 returned CTSL1 counter inactive, ARFGAP1 inh inactive, HCV core dimer inactive, ASAP1 inh inactive, NPR1 activator inactive and NPR2 activator inactive.
`Cc1ccc(/C=N\NC(=O)/C(=C\Nc2nccc(C)n2)NC(=O)c2ccccc2)cc1` gave CTSL1 counter 21.9, ARFGAP1 inh inactive, HCV core dimer inactive, ASAP1 inh inactive, NPR1 activator inactive and NPR2 activator inactive.
Screening CC1=CC(=O)C(C(C)C)=C/C1=N/OS(=O)(=O)c1ccccc1 returned CTSL1 counter 17, ARFGAP1 inh inactive, HCV core dimer inactive, ASAP1 inh inactive, NPR1 activator inactive and NPR2 activator inactive.
Screening O=C(/C=C/c1ccccc1Cl)OCC(=O)N1CCCC1 returned ARFGAP1 inh inactive, ASAP1 inh inactive, NPR1 activator inactive and NPR2 activator inactive.
`CC(C)C1Nc2ccc(S(N)(=O)=O)cc2C2C=CCC21` (stereo not given) gave CTSL1 counter inactive, ARFGAP1 inh inactive, HCV core dimer inactive, ASAP1 inh inactive, NPR1 activator inactive and NPR2 activator inactive.
Screening Cc1ccc(Cc2c(-c3ccc(Br)cc3)nc3cc(C)ccn23)cc1 returned ARFGAP1 inh inactive, ASAP1 inh inactive, NPR1 activator inactive and NPR2 activator 46.
`COc1ccc(CCNC(=O)C2CCN(C(=O)N(C)C)CC2)cc1OC` gave CTSL1 counter inactive, ARFGAP1 inh inactive, HCV core dimer inactive, ASAP1 inh inactive, NPR1 activator inactive and NPR2 activator inactive.
`Cc1ccc(NC(=O)Nc2cc(S(=O)(=O)N(C)C)ccc2C)cc1` gave CTSL1 counter 18, ARFGAP1 inh inactive, HCV core dimer inactive, ASAP1 inh inactive, NPR1 activator inactive and NPR2 activator inactive.
For O=C1C2C(C(=O)N1/N=C/c1ccc([N+](=O)[O-])o1)C1C=CC2C12CC2 (stereo not given) the results were CTSL1 counter inactive, ARFGAP1 inh inactive, HCV core dimer inactive, ASAP1 inh inactive, NPR1 activator inactive and NPR2 activator inactive.
Screening Oc1ccc(N=Cc2ccc(-c3cccs3)s2)cc1 returned CTSL1 counter 40, ARFGAP1 inh inactive, HCV core dimer inactive, ASAP1 inh inactive, NPR1 activator inactive and NPR2 activator inactive.

High-throughput results as filed in PubChem.
